In the EternaBench riboswitch data:

Tested on: MS2 coat protein
Test: apparent Kd, MS2 coat protein; higher = weaker binding; RNA-MaP array; FMN 200 µM where present
Method in brief: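 Designs were transcribed by stalled E. coli RNA polymerase on Illumina sequencing-chip clusters. They were titrated with SNAP-549-labelled MS2 coat protein from 0.7 or 1.5 nM, doubling to 3 µM, in 100 mM Tris-HCl pH 7.5, 80 mM KCl, 4 mM MgCl2, BSA, DTT, yeast tRNA and Tween-20, without and then with constant ligand. The apparent Kd is the median of filtered per-cluster fits after normalisation of green signal to red-channel RNA signal and control-cluster median Fmax.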

[1] = designed as: OFF switch for flavin mononucleotide, no ligand
[2] = ligand present: flavin mononucleotide, designed as: OFF switch for flavin mononucleotide
[3] = designed as: ON switch for flavin mononucleotide, no ligand
[4] = ligand present: flavin mononucleotide, designed as: ON switch for flavin mononucleotide

UAGGAGUCAGGAUAUGCGAGAGAUGGAAGUAAGGGAUGAGAGCAGAAGGGACAUGAGGAUCACCCAUGUAAGGA
apparent Kd [1]: 0.0397 µM
apparent Kd [2]: 0.0377 µM

CUUUUGUGAGGAUAUCAGUAGUAGAACAAUAGUACUACUACUGAGAAGGCACAUGAGGAUCACCCAUGUUCCUU
apparent Kd [1]: 0.016 µM
apparent Kd [2]: 0.0356 µM

GAGAAGUCAGGAUAUGCUGCUCGUCACUUGCGUGAUGAGUAGCAGAAGGGACAUGAGGAUCACCCAUGUAAAGA
apparent Kd [1]: 0.0512 µM
apparent Kd [2]: 0.0645 µM

AAUAGGUUUCCCGGUGGUUAAUACAUGAGGAUCACCCAUGUCAAGGAUAUAGCCGUAUAACCAGGUUAGAAGGUGACUAAAUGA
apparent Kd [1]: 0.0675 µM
apparent Kd [2]: 0.12 µM

GGUAGGAUCGCAGGAUAUGCUAUCCUUUGGGUAGCAGAAGGGUGAUAACAUGAGGAUCACCCAUGUCCUACCGGGCGUGAGCCC
apparent Kd [3]: 0.0578 µM
apparent Kd [4]: 1.59 µM

AAAAAACAUGAGGAUCACCCAUGUCUUCGGACGUGAGGAUAUGUACAGACUUCGGUCUGUACAGAAGGCAUGUCAA
apparent Kd [3]: 0.212 µM
apparent Kd [4]: 0.0259 µM

GUAUAUAUGAGGUAGGAUAUCCAAAAUAAAACAUGAGGAUCACCCAUGUAAAUAAAUAAUAAAUGGGAGAAGGACCACAUAUAUAC
apparent Kd [3]: 0.0307 µM
apparent Kd [4]: 0.0138 µM

CGGUGGUCAGGAUAUACGAACAUGUCGCCAGAUGUCAUGGUACAUGAGGAUCACCCAUGUAGAAGGGAGUAGGU
apparent Kd [1]: 0.181 µM
apparent Kd [2]: 0.171 µM

UUUUUUUUACAGAAGGGAAUCAUGAUUUUUUGUUUUUACAUGAGGAUCACCCAUGUUUAUCUUUUUCAGGAUAUGUAUUUUUUU
apparent Kd [3]: 0.0613 µM
apparent Kd [4]: 0.032 µM

CCGUAGUACUGGGAUCCGGGCCUACAUGAGGAUCACCCAUGUCAGGAUAUACGCGAGAUAAAUACGUAGAAGGGACACAGAUGA
apparent Kd [1]: 0.0197 µM
apparent Kd [2]: 0.0331 µM

AAACAUGUCCGAGGAUAUCUGGAAACAUUUUCAAGAGAAGGCGGACAUGAGGAUCACCCAUGUCUCUCCUCAUCCACUACAAAU
apparent Kd [1]: 0.00959 µM
apparent Kd [2]: 0.0606 µM

CCUCGACAUGAGGAUCACCCAUGUCAGGAUAUUGUGUCUCGGGUUUUUUACCGUUAGGCAAGAAGGGAUGUGUG
apparent Kd [1]: 0.0221 µM
apparent Kd [2]: 0.0232 µM

AAAAAACAUGAGGAUCACCCAUGUGAGGAUAUCUGUAUUCAAUCCUCGGAUUGAAUACAGAGAAGGCACAUGGG
apparent Kd [1]: 0.0266 µM
apparent Kd [2]: 0.0269 µM

UGCAUGUAAGGAUAUGCACUGCGCGAGCCUGACUCGCAAAGGCAGAAGGUACAUGAGGAUCACCCAUGUGAGAA
apparent Kd [1]: 0.0726 µM
apparent Kd [2]: 0.0646 µM

CGCAAGGAUACAUGAGGAUCACCCAUGUCAGAAAGGGUAAUCAGAAGGUACAAUUAGAGAUAGAGUAAGGAUAUGAAAUUUGCG
apparent Kd [3]: 0.966 µM
apparent Kd [4]: 0.313 µM

AGCACGGGAUUGGAGGAUAUGUUGUUUGCAACAUGAGGAUCACCCAUGUCUGAGGCUGAAAAGCAGCAGAAGGCCGAUACAACCA
apparent Kd [3]: 0.347 µM
apparent Kd [4]: 0.0714 µM

CAAUUUAUAACAGGAUAUACAAUACAAUGAUUAGUAGAAGGGUUUAAUACAUGAGGAUCACCCAUGUCAUGUGUCAUAAUAACC
apparent Kd [1]: 0.0343 µM
apparent Kd [2]: 0.0249 µM

CAGCUCGUGUGAGGAUAUGCCGCCGUUUCGGCUGCAGAAGGUGCUACGUUACAUGAGGAUCACCCAUGUCUCUGUUGUUUCGUU
apparent Kd [3]: 0.0235 µM
apparent Kd [4]: 0.0206 µM

UUGGACGUCGUAGGAUAUGUAGUAUAUUCCUACAUGAGGAUCACCCAUGUUGACAUGGAAGAAGGACAGAAGGACGAUGUCCAU
apparent Kd [3]: 0.00654 µM
apparent Kd [4]: 0.00501 µM

AACCCUUGAGGAUAUUAAACAAAUCACAUGAGGAUCACCCAUGUGCAUACCUCGUGGCUUUGAGAAGGCAGUCGGG
apparent Kd [1]: 0.0349 µM
apparent Kd [2]: 0.0392 µM

UACAUUAACAUGAGGAUCACCCAUGUUGGCCAGUCUCACACCAGAAGGCACGUAGAGCACAACAGUGAGGAUAUGGGUGACAUA
apparent Kd [3]: 0.218 µM
apparent Kd [4]: 0.0987 µM

GUCAGCUCGUGAGGAUAUACAACACUGCUUCGGCAGUGUAUUACGAUCACAUGAGGAUCACCCAUGUAGAAGGCACGAGCUGAU
apparent Kd [1]: 0.0152 µM
apparent Kd [2]: 0.307 µM

UAAUAAUAAUAAUAAUGCUGACAUACAUGAGGAUCACCCAUGUAGGAUAUCGUCAGGAAUACUGACGAGAAGGACAUAGUCAGC
apparent Kd [1]: 0.0154 µM
apparent Kd [2]: 0.0174 µM

UUCGUGCAGCUUUGCUGUACGCGUACAUGAGGAUCACCCAUGUAGGAUAUGGUACGCUUUGCGUGCUAGAAGGAUAUGGAAAGG
apparent Kd [1]: 0.0147 µM
apparent Kd [2]: 0.0166 µM

GUAGCAUUGAGAGGAUAUCCAUACCGGAAACGGACAUGAGGAUCACCCAUGUGGCGAAAGCCUUGGGAGAAGGCUCUAUGCUAC
apparent Kd [3]: 0.00435 µM
apparent Kd [4]: 0.00352 µM

GGCAUAAUGUAGGAUAUCGUAUUGGAAACAAUACGAGAAGGGCAAACAUGAGGAUCACCCAUGUUCCUUAAGCC
apparent Kd [1]: 0.0185 µM
apparent Kd [2]: 0.019 µM

GGAGCCAGCACCGAGGAUAUUCAUAUUAAAACAUGAGGAUCACCCAUGUAGGCCAGAAGGCCUUGGGAGAAGGCGGACUGGCUCG
apparent Kd [3]: 0.206 µM
apparent Kd [4]: 0.0114 µM

CCCUGAUCGAGAGGUAGGAGUGGUAGAAGGCGACCGGUGCCAGAUGACAUGAGGAUCACCCAUGUCGAGGAUAUACCACAGAAU
apparent Kd [1]: 0.0076 µM
apparent Kd [2]: 0.0115 µM

GUGCCUAACUAGAAGGCCGAUAGCAAAGCUAUCGGAGGAUAUGGGUUCCGGAAACGGACAUGAGGAUCACCCAUGUGGCACAAA
apparent Kd [3]: 0.0865 µM
apparent Kd [4]: 0.0129 µM

GGACGACACAUGAACAUGAGGAUCACCCAUGUAACUAGACAUGAGGAUAUGGAUCCUAAUUGGAUCCAGAAGGCAUGGUCGUCC
apparent Kd [3]: 0.179 µM
apparent Kd [4]: 0.0317 µM

AAAGUGUGAAGCAGGGUGCUACAUGAGGAUCACCCAUGUCGGAGAAGGGCGCCGUUUCGCAGGGUGUAGGAUAUCUGGCGUGCA
apparent Kd [1]: 0.132 µM
apparent Kd [2]: 0.109 µM

GUCUACCUAGGAUAUACAUGAGGAUCACCCAUGUAAAGUUUCGUAAAAAGAUAAUCGAGUAGAAGGAGGUGGAU
apparent Kd [1]: 0.0203 µM
apparent Kd [2]: 0.0209 µM

AUUGACUGAGGAUAUUGUACUGCUGACAUGAGGAUCACCCAUGUAUGCUAACUCGGCCGUCGAGAAGGCAGUAAUG
apparent Kd [1]: 0.039 µM
apparent Kd [2]: 0.0273 µM

GCCAUCGCAUGAGGAUAUGCUCCGGUUUCCGGAGCAGAAGGUAUGUCAUAUGACAUGAGGAUCACCCAUGUAGUUAAGAUGGCA
apparent Kd [3]: 0.571 µM
apparent Kd [4]: 0.0547 µM

ACAUAGCGAGGAUAUACAUGAGGAUCACCCAUGUGGUGGCGGUUACGGUAGGACUAGUGUAGAAGGUGCCAUGG
apparent Kd [1]: 0.418 µM
apparent Kd [2]: 0.424 µM

GAUUAACAUGAGGAUCACCCAUGUCGUUUUAUGGGAGGAUAUACGUGGACCGUAGUCCGCGUAGAAGGCCUAAUUG
apparent Kd [3]: 0.125 µM
apparent Kd [4]: 0.0304 µM

UUGGGCGUCGUAGGAUAUGUAGGAUAUUCCUACAUGAGGAUCACCCAUGUUGACAUGGAAGAAGGACAGAAGGACGAUGUCCAU
apparent Kd [3]: 0.278 µM
apparent Kd [4]: 0.00467 µM

AUCGUUGGAGGAUAUGCUUGGAAAAAAAAAAAAAAAAAAAAACAUGAGGAUCACCCAUGUAGAAGGUCAAUGGA
apparent Kd [1]: 0.0526 µM
apparent Kd [2]: 0.0472 µM

GACUGAUUGUAGAAGGUACUUGACUAUAUAUUUUAUUCAUAUAGACAUGAGGAUCACCCAUGUAGUAAGGAUAUACUUUUAACA
apparent Kd [3]: 0.00931 µM
apparent Kd [4]: 0.006 µM

GUAUUUGGUUAGGAUAUUGACUCGAGAUCGAGAUAAGAAGGAGCCACAUGAGGAUCACCCAUGUCUAUCCAAGA
apparent Kd [1]: 0.027 µM
apparent Kd [2]: 0.0296 µM

GGAUUACAUGAGGAUCACCCAUGUGAGGAUAUCGAUGUCCUCAAUGAAGUGCGGGACUCGAGAAGGCACUUGGA
apparent Kd [1]: 0.0785 µM
apparent Kd [2]: 0.108 µM

AAAUAGCGAGGAUAUACAUGAGGAUCACCCAUGUGGACUGAUGUCGCAUGUUUCAGUGGUAGAAGGUGCUCAAA
apparent Kd [1]: 0.136 µM
apparent Kd [2]: 0.299 µM

ACAUUGUUAGGAUAUGCUGCUCGUCACUUGCGUGAUGAGUAGCAGAAGGAACAUGAGGAUCACCCAUGUAAAAA
apparent Kd [1]: 0.0331 µM
apparent Kd [2]: 0.0443 µM

CCAGUGUCAGGAUAUAUCACAAAGAACCCAACCGGGCUUUGGUAGAAGGGACAUGAGGAUCACCCAUGUUGUUU
apparent Kd [1]: 0.0309 µM
apparent Kd [2]: 0.044 µM

UCGUUUUUUGAGGAUAUGCGACGUUUUUUCGUCGUAGAAGGCGAUACAUGAGGAUCACCCAUGUUUAUGGGCAU
apparent Kd [1]: 0.19 µM
apparent Kd [2]: 0.318 µM

AUAUGAUAGAUAGGAUAUACUAUGGUUGAAGAAGUAGAAGGAUCAAUAGGGAAAUGUACAUGAGGAUCACCCAUGUUAUGGAUU
apparent Kd [3]: 0.0297 µM
apparent Kd [4]: 0.0269 µM

CAGGGUCGUAUUCAGCCCGUCCACAUGAGGAUCACCCAUGUCAAGGAUAUAGAUUAAAAUACAAGCUAGAAGGUGACGCUGGGU
apparent Kd [1]: 0.0143 µM
apparent Kd [2]: 0.0426 µM

UAUAAGUCUCAUGUAACAUGAGGAUCACCCAUGUCAUAUUGUAGAAGGAUGAUAAUAUGUAUAUCAUAGGAUAUACUAUAUGUU
apparent Kd [1]: 0.0209 µM
apparent Kd [2]: 0.0196 µM
